In ChEMBL document CHEMBL5038599, “Identification of Thiazoyl Guanidine Derivatives as Novel Antifungal Agents Inhibiting Ergosterol Biosynthesis for Treatment of Invasive Fungal Infections” (J Med Chem, 2021):
Values after ≈ are worked out from the molar mass of the structure shown. Active and inactive are the calls of the source. The calls are words filed in the database; no cut-off is given here.

How the values were obtained:
Aspergillus fumigatus [1] = assay: Antifungal activity against Aspergillus fumigatus ATCC 204305 assessed as inhibition of fungal growth incubated for 48 hrs by broth microdilution method; conditions: ATCC 204305, 48 h
Aspergillus fumigatus [2] = assay: Antifungal activity against pan-azole resistant Aspergillus fumigatus SR47013 harbouring Cyp51A Y121F mutant assessed as inhibition of fungal growth incubated for 48 hrs by broth microdilution method; conditions: SR47013, 48 h
[3] = Metabolic stability in human liver microsomes assessed as parent compound remaining at 0.5 uM incubated for 30 mins by LC/MS/MS analysis; type: ADME, Microsome; conditions: read-out: Stability
Method in brief: (§1)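 Compound at 0.5 μM was incubated with liver microsomes at 0.5 mg protein/mL at 37 °C. Buffer was 50 mM Tris-HCl pH 7.4 with 150 mM KCl, 10 mM MgCl2 and 1 mM NADPH. Reactions were stopped at 0 and 30 min with MeCN/MeOH 1:1. Percent remaining was taken from LC/MS/MS peak area ratio, in duplicate.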

[4] = Metabolic stability in rat liver microsomes assessed as parent compound remaining at 0.5 uM incubated for 30 mins by LC/MS/MS analysis; type: ADME, Microsome; conditions: read-out: Stability
Method in brief: as §1

Aspergillus fumigatus [5] = assay: Antifungal activity against Aspergillus fumigatus ATCC 204305 assessed as inhibition of fungal growth incubated for 48 hrs in presence of 50% heat-inactivated bovine serum by broth microdilution method; type: functional; conditions: ATCC 204305, 48 h, in the assay text read “incubated for 48 hrs” for “incubated for 24 hrs”
Method in brief: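 Broth microdilution per CLSI M38-A2 with modifications. Conidia at about 1 × 10⁴ CFU/mL were grown for 48 h at 35 °C in YNB with 2% glucose and complete amino-acid mix, buffered to pH 7.0 with 50 mM MOPS. Medium was with or without 50% heat-inactivated bovine serum. MIC was the lowest concentration giving no visible growth.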

Aspergillus fumigatus [6] = assay: Antifungal activity against Aspergillus fumigatus ATCC 204305 assessed as inhibition of fungal growth […] by broth microdilution method; type: functional
Candida albicans = assay: Antifungal activity against Candida albicans ATCC 90028 assessed as inhibition of fungal growth incubated for 24 hrs by broth microdilution method; type: functional
Method in brief: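 Yeast cells were adjusted to about 2 × 10³ CFU/mL and broth microdilution was run for 24 h at 35 °C. Medium was YNB with 2% glucose and complete amino-acid mix, buffered to pH 7.0 with 50 mM MOPS. MIC was the lowest concentration giving >50% growth reduction versus untreated control, read by optical density at 600 nm.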

Mus musculus [7] = assay: In vivo antifungal activity against Aspergillus fumigatus infected in ICR mouse assessed as log reduction in fungal burden with 18S rRNA in kidney at 30 mg/kg, iv administered at 2 to 50 hrs post-inoculation and measured after 60 hrs by RT-qPCR analysis; type: functional
Method in brief: (§2)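 Male ICR mice (5 weeks) were immunosuppressed with intraperitoneal cyclophosphamide, 150 mg/kg on day −4 and 100 mg/kg on day −1. Mice were infected intravenously with about 1.5 × 10⁵ conidia in saline. Tail-vein dosing was at 2, 16, 21, 26, 40, 45 and 50 h, in 5% DMSO/5% Cremophor EL/4% glucose or 5% glucose. Samples were taken at 60 h, five mice per group, and analysed by Dunnett's test against untreated controls.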

[8] = Volume of distribution at steady state in Sprague-Dawley rat at 0.5 mg/kg, iv measured upto 1440 mins by LC/MS/MS analysis; type: ADME, organism-based; conditions: in vivo, read-out: Vdss
[9] = Clearance in Sprague-Dawley rat at 0.5 mg/kg, iv measured upto 1440 mins by LC/MS/MS analysis; type: ADME, organism-based; conditions: in vivo
Mus musculus [10] = assay: In vivo antifungal activity against Aspergillus fumigatus infected in ICR mouse assessed as reduction in serum-galactomannan at 30 mg/kg, iv administered at 2 to 50 hrs post-inoculation and measured after 60 hrs by GM analysis; type: functional, organism-based
Method in brief: as §2

[11] = Unbound fraction in Sprague-Dawley rat at 0.5 mg/kg, iv measured upto 1440 mins by LC/MS/MS analysis; type: ADME, organism-based; conditions: in vivo

Row | Structure (SMILES) | MIC (Aspergillus fumigatus [1]) [µg/mL] | MIC50 (Aspergillus fumigatus [6]) [µg/mL] | MIC50 (Candida albicans) [µg/mL] | also measured
1 | CCC(C)n1ncn(-c2ccc(N3CCN(c4ccc(OCC5COC(Cn6cncn6)(c6ccc(Cl)cc6Cl)O5)cc4)CC3)cc2)c1=O (stereo not drawn) [ITRACONAZOLE] | 0.25 (≈ 0.354 µM) | – | – | MIC50 (Aspergillus fumigatus [2]): > 16 µg/mL
2 | Oc1ccccc1-c1nc(-c2csc(N=C3NCCCN3)n2)cs1 | 0.5 (≈ 1.4 µM) | – | – | remaining at 0.5 h, 0.5 µM [3]: 30%; remaining at 0.5 h, 0.5 µM [4]: 38%; MIC50 (Aspergillus fumigatus [5]): 8 µg/mL
3 | CC[C@@H]([C@H](C)O)n1ncn(-c2ccc(N3CCN(c4ccc(OC[C@@H]5CO[C@@](Cn6cncn6)(c6ccc(F)cc6F)C5)cc4)CC3)cc2)c1=O [POSACONAZOLE] | 0.063 (≈ 0.0899 µM) | – | – | MIC50 (Aspergillus fumigatus [2]): 4 µg/mL (≈ 5.71 µM)
4 | c1cc(-c2nc(-c3csc(N=C4NCCCN4)n3)cs2)ccn1 | 0.5 (≈ 1.46 µM) | – | – | remaining at 0.5 h, 0.5 µM [3]: 58%; remaining at 0.5 h, 0.5 µM [4]: 9%; MIC50 (Aspergillus fumigatus [5]): 4 µg/mL
5 | Cc1ccc(Oc2ccccc2-c2csc(N)n2)c(C)c1 | – | > 16 | 4 (≈ 13.5 µM) | –
6 | Cc1ccc(Oc2ccccc2-c2csc(/N=C3\NCCCN3C)n2)c(C)c1 | – | > 16 | 8 (≈ 20.4 µM) | –
7 | c1ccc(-n2ccc(-c3csc(N=C4NCCCN4)n3)n2)cc1 | – | > 16 | 0.5 (≈ 1.54 µM) | remaining at 0.5 h, 0.5 µM [3]: 38%; remaining at 0.5 h, 0.5 µM [4]: 1.6%
8 | Cc1ccc(Oc2ccccc2-c2csc(N=C3NCCN3)n2)c(C)c1 | – | > 16 | 0.5 (≈ 1.37 µM) | –
9 | c1ccc(-c2nc(-c3csc(N=C4NCCCN4)n3)cs2)nc1 | 16 (≈ 46.7 µM) | – | – | –
10 | Cc1ccc(Oc2ccccc2-c2csc(N=C3NCCCN3)n2)c(C)c1 [ABAFUNGIN] | – | 2 (≈ 5.28 µM) | < 0.063 | Activity (Mus musculus [7]): inactive; Vd [8]: 4.92 L/kg; remaining at 0.5 h, 0.5 µM [3]: 64%; clearance [9]: 51.4 mL/min/kg; remaining at 0.5 h, 0.5 µM [4]: 0.2%; Activity (Mus musculus [10]): inactive; MIC50 (Aspergillus fumigatus [2]): 2 µg/mL (≈ 5.28 µM); fraction unbound at 24 h [11]: < 0.001
11 | Cc1ccc(Oc2ccccc2-c2csc(Nc3ccccn3)n2)c(C)c1 | – | > 16 | > 16 | –
12 | c1ccc(-c2cccc(-c3csc(N=C4NCCCN4)n3)c2)cc1 | – | 1 (≈ 2.99 µM) | < 0.063 | –
13 | Cc1ccc(Oc2ccccc2-c2cnc(N=C3NCCCN3)s2)c(C)c1 | – | > 16 | > 16 | –
14 | CNC(=Nc1nc(-c2ccccc2Oc2ccc(C)cc2C)cs1)NC | – | > 16 | > 16 | –
15 | Cc1ccc(Oc2ccccc2-c2cccc(N=C3NCCCN3)n2)c(C)c1 | – | 4 (≈ 10.7 µM) | 0.5 (≈ 1.34 µM) | –
